In ChEMBL document CHEMBL4251599, “Synthesis and biological evaluation of coumarin derivatives containing imidazole skeleton as potential antibacterial agents” (Eur J Med Chem, 2018):
Values after ≈ are worked out from the molar mass of the structure shown.

Legend:
Staphylococcus aureus [1] = test: Bactericidal activity against Staphylococcus aureus ATCC 29213 incubated for 24 hrs followed by re-plating on nutrient agar and measured after overnight incubation by two fold serial dilution method; format: functional; conditions: ATCC 29213, 24 h
Method in brief: (§1)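 After the MIC read, 100 µl from every tube without visible growth was spread on nutrient agar lacking compound. Plates were incubated overnight at 28 ± 1 °C. MBC was taken as the lowest concentration killing >99.9% of the initial population, seen as no growth on agar.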

Streptococcus agalactiae [2] = test: Antibacterial activity against Streptococcus agalactiae WB1445 after 24 hrs by two fold serial dilution method; format: functional; conditions: WB1445, 24 h
Method in brief: (§2)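 Broth two-fold serial dilution per CLSI, in nutrient broth. Inoculum from 24 h cultures at 28 ± 1 °C, adjusted in saline to 1×10^7-2×10^7 cfu/mL, then diluted to 1×10^5-2×10^5 cfu/mL. Test range 256 down to 0.50 µM and lower. Tubes held 24 h at 28 ± 1 °C. MIC read visually. Enrofloxacin and norfloxacin served as standards.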

Streptococcus agalactiae [3] = test: Bactericidal activity against Streptococcus agalactiae WB1445 incubated for 24 hrs followed by re-plating on nutrient agar and measured after overnight incubation by two fold serial dilution method; format: functional; conditions: WB1445, 24 h; method in brief: as §1
Flavobacterium columnare [4] = test: Antibacterial activity against Flavobacterium columnare FC-G1 after 24 hrs by two fold serial dilution method; format: functional; conditions: FC-G1, 24 h; method in brief: as §2
Staphylococcus aureus [5] = test: Antibacterial activity against Staphylococcus aureus ATCC 29213 after 24 hrs by two fold serial dilution method; format: functional; conditions: ATCC 29213, 24 h; method in brief: as §2
Escherichia coli [6] = test: Bactericidal activity against Escherichia coli ATCC 35150 incubated for 24 hrs followed by re-plating on nutrient agar and measured after overnight incubation by two fold serial dilution method; format: functional; conditions: ATCC 35150, 24 h; method in brief: as §1
Flavobacterium columnare [7] = test: Bactericidal activity against Flavobacterium columnare FC-G1 incubated for 24 hrs followed by re-plating on nutrient agar and measured after overnight incubation by two fold serial dilution method; format: functional; conditions: FC-G1, 24 h; method in brief: as §1
Escherichia coli [8] = test: Antibacterial activity against Escherichia coli ATCC 35150 after 24 hrs by two fold serial dilution method; format: functional; conditions: ATCC 35150, 24 h; method in brief: as §2
[9] = Inhibition of Escherichia coli ATCC 35150 FabI in presence of t-O-NAC and NADH up to 1 min by spectrophotometric analysis
Method in brief: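 Recombinant His-tagged FabI, expressed in E. coli BL21(DE3) and purified on Ni-NTA, was used at 20 µL of 100 µg/mL stock in 0.1 M PBS-DTT. Compounds were tested at 128-1 µM with 10 µL of 4 mM t-O-NAC, and 20 µL of 2 mM NADH started the reaction. NADH oxidation was followed at 340 nm for 1 min. IC50 came from dose-response plots.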

[10] = molecular target: T1, Enoyl-(Acyl-carrier-protein) reductase II (Streptococcus agalactiae serotype V (strain ATCC BAA-611 / 2603 V/R), UniProt Q8E1K8); test: Inhibition of Streptococcus agalactiae WB1445 FabK in presence of t-O-NAC and NADH up to 1 min by spectrophotometric analysis
T1 sequence (Q8E1K8 whole entry): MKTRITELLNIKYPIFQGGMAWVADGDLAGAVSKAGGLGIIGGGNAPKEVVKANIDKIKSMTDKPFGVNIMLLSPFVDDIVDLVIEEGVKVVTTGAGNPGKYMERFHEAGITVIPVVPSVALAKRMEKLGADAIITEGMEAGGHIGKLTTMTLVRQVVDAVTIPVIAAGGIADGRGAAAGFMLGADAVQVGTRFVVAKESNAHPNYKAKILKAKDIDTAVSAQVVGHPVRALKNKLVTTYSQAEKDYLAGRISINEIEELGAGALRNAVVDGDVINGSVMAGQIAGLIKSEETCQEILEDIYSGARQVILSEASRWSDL
Method in brief: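 Recombinant His-tagged FabK (20 µL of 150 µg/mL stock) was assayed in 100 µL of 0.1 M ADA-DTT, pH 6.5, against compounds at 128-1 µM, with 10 µL of 4 mM t-O-NAC. Addition of 20 µL of 2 mM NADH started the reaction. Absorbance at 340 nm was read for 1 min. IC50 was estimated from dose-response curves.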

Row | MIC (Streptococcus agalactiae [2]) [µM] | MIC (Flavobacterium columnare [4]) [µM] | MIC (Staphylococcus aureus [5]) [µM] | MIC (Escherichia coli [8]) [µM] | IC50 [9] [µM] | IC50 [10] [µM] | SMILES | MBC (Staphylococcus aureus [1]) [µM] | MBC (Streptococcus agalactiae [3]) [µM] | MBC (Escherichia coli [6]) [µM] | MBC (Flavobacterium columnare [7]) [µM]
1 | > 256 | > 256 | > 256 | > 256 | – | – | O=c1ccc2ccc(OCCCCCCCCn3ccnc3-c3ccccc3)cc2o1 | > 256 | > 256 | > 256 | > 256
2 | > 256 | > 256 | > 256 | > 256 | – | – | O=c1ccc2ccc(OCCCCCCBr)cc2o1 | > 256 | > 256 | > 256 | > 256
3 | > 256 | > 256 | – | – | – | – | O=c1ccc2ccc(OCCCCCCCCN3CCCCC3)cc2o1 | – | > 256 | – | > 256
4 | > 256 | > 256 | > 256 | > 256 | – | – | O=c1ccc2ccc(OCCCCCCCCCCBr)cc2o1 | > 256 | > 256 | > 256 | > 256
5 | > 256 | > 256 | > 256 | > 256 | – | – | O=c1ccc2ccc(OCCCCCCCCBr)cc2o1 | > 256 | > 256 | > 256 | > 256
6 | > 256 | > 256 | – | – | – | – | O=c1ccc2ccc(OCCCCCCCCn3cccn3)cc2o1 | – | > 256 | – | > 256
7 | 256 (≈ 100 µg/mL) | 8 (≈ 3.12 µg/mL) | 32 (≈ 12.5 µg/mL) | > 256 | – | – | O=c1ccc2ccc(OCCCCCCCCn3cnc4ccccc43)cc2o1 | 128 (≈ 50 µg/mL) | 512 (≈ 200 µg/mL) | > 256 | 32 (≈ 12.5 µg/mL)
8 | 32 (≈ 10.9 µg/mL) | 64 (≈ 21.9 µg/mL) | – | – | 79.5 | 7.68 | O=c1ccc2ccc(OCCCCCCCCn3cncn3)cc2o1 | – | 64 (≈ 21.9 µg/mL) | – | 128 (≈ 43.7 µg/mL)
9 | > 256 | > 256 | – | – | – | – | O=c1ccc2ccc(OCCCCCCCCN3CCNCC3)cc2o1 | – | > 256 | – | > 256

More lines, now with the values behind:

Row | SMILES | MIC (Streptococcus agalactiae [2]) [µM] | MIC (Flavobacterium columnare [4]) [µM] | MIC (Staphylococcus aureus [5]) [µM] | MIC (Escherichia coli [8]) [µM] | IC50 [9] [µM] | IC50 [10] [µM] | MBC (Staphylococcus aureus [1]) [µM] | MBC (Streptococcus agalactiae [3]) [µM] | MBC (Escherichia coli [6]) [µM] | MBC (Flavobacterium columnare [7]) [µM]
10 | O=c1ccc2ccc(OCCCCCCn3cnc4ccccc43)cc2o1 | 32 (≈ 11.6 µg/mL) | 32 (≈ 11.6 µg/mL) | 32 (≈ 11.6 µg/mL) | > 256 | – | – | 256 (≈ 92.8 µg/mL) | 128 (≈ 46.4 µg/mL) | > 256 | 128 (≈ 46.4 µg/mL)
11 | Cc1cc(=O)oc2cc(OCCCCCCCCn3ccnc3)ccc12 | 8 (≈ 2.84 µg/mL) | 4 (≈ 1.42 µg/mL) | 64 (≈ 22.7 µg/mL) | > 256 | – | – | 256 (≈ 90.7 µg/mL) | 16 (≈ 5.67 µg/mL) | > 256 | 16 (≈ 5.67 µg/mL)
12 | O=c1ccc2ccc(OCCn3ccnc3)cc2o1 | > 256 | > 256 | > 256 | 128 (≈ 32.8 µg/mL) | – | – | > 256 | > 256 | 256 (≈ 65.6 µg/mL) | > 256
13 | CCn1cc(C(=O)O)c(=O)c2cc(F)c(N3CCNCC3)cc21 [NORFLOXACIN] | 64 (≈ 20.4 µg/mL) | 32 (≈ 10.2 µg/mL) | 32 (≈ 10.2 µg/mL) | 1 (≈ 0.319 µg/mL) | – | – | 64 (≈ 20.4 µg/mL) | 128 (≈ 40.9 µg/mL) | 2 (≈ 0.639 µg/mL) | 128 (≈ 40.9 µg/mL)
14 | O=c1ccc2ccc(OCCCCn3cnc4ccccc43)cc2o1 | > 256 | > 256 | 32 (≈ 10.7 µg/mL) | 8 (≈ 2.68 µg/mL) | – | – | 256 (≈ 85.6 µg/mL) | > 256 | 64 (≈ 21.4 µg/mL) | > 256
15 | Cc1cc(=O)oc2cc(OCCCCCCCCBr)ccc12 | > 256 | > 256 | > 256 | > 256 | – | – | > 256 | > 256 | > 256 | > 256
16 | CCN1CCN(c2cc3c(cc2F)c(=O)c(C(=O)O)cn3C2CC2)CC1 [ENROFLOXACIN] | 8 (≈ 2.88 µg/mL) | 2 (≈ 0.719 µg/mL) | 2 (≈ 0.719 µg/mL) | 1 (≈ 0.359 µg/mL) | – | – | 4 (≈ 1.44 µg/mL) | 16 (≈ 5.75 µg/mL) | 2 (≈ 0.719 µg/mL) | 2 (≈ 0.719 µg/mL)
17 | O=c1ccc2ccc(OCCn3ccnc3-c3ccccc3)cc2o1 | > 256 | > 256 | > 256 | 128 (≈ 42.5 µg/mL) | – | – | > 256 | > 256 | 512 (≈ 170 µg/mL) | > 256
